Source: PubChem (Johns Hopkins Ion Channel Center)
TRPC4 PAM: positive allosteric modulators of TRPC4, primary screen, cell-based, mouse TRPC4beta, HEK293 mu-opioid, Fluo-4 calcium; Short transient receptor potential channel 4 (Mus musculus), Q9QUQ5; DAMGO EC20, Fluo-4 Ca2+ flux; hits give high values; B-score at 10 µM; 310,000 tested, 0.42% active;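 active = B-score of calcium response area above 5 SD of library B-scores, with initial fluorescence ratio within 5 SD of library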;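 also: B-score of integrated fluorescence ratio over time as area under calcium response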
Target sequence (Q9QUQ5 whole entry, looked up): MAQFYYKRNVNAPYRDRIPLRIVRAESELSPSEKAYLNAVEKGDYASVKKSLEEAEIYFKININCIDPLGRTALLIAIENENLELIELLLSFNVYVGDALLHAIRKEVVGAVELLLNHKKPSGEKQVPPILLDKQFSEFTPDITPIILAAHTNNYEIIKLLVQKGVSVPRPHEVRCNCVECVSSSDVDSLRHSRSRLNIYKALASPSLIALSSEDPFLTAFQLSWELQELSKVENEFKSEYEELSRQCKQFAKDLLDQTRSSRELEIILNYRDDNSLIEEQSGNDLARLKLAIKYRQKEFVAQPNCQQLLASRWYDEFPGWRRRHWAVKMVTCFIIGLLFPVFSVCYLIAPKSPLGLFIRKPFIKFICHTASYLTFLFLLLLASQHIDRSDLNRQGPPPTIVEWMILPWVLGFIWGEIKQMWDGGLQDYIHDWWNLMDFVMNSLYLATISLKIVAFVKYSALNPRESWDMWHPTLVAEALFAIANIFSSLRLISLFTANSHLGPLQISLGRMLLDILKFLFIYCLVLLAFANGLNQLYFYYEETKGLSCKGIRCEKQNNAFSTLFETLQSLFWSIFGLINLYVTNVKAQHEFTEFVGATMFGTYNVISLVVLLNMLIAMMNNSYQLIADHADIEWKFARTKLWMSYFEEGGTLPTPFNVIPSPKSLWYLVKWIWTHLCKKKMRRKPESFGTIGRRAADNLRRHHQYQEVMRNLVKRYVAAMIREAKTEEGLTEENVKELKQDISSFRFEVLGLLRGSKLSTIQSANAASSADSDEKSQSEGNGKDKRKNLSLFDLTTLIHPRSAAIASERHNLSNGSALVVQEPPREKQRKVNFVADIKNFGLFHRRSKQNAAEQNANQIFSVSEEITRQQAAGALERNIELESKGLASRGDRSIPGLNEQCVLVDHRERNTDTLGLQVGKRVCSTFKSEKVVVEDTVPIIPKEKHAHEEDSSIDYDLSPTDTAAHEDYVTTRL
TRPC6 activator: mouse TRPC6 channel activators, primary screen, cell-based, HEK293, membrane potential dye | HEK293-TRPC6 membrane potential dye fluorescence; hits give high values | 310,000 tested, 0.13% active | B-score at 10 µM;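 active = B-score of the integrated fluorescence ratio above library mean plus 3 SD, and starting fluorescence ratio within library mean plus 5 SD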;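 also: higher score means more depolarization so channel activation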
TRPC4 block: inhibitors of mouse TRPC4 channel, primary screen, Fluo4 calcium, HEK293 TRPC4beta/mu-opioid cells; Short transient receptor potential channel 4 (Mus musculus), Q9QUQ5; DAMGO-evoked Fluo4 calcium flux; hits give low values; B-score at 10 µM; 300,000 tested, 0.39% active; AID 2247, 2010;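 active = B-score over 3 SD under the library average, no early fluorescence shift, positive overall ratio signal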
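Assay system: HEK293 cells with stable TRPC4beta plus mu-opioid receptor expression; Probe or stimulus: DAMGO in two steps, submaximal then maximal; Dosing: single-point compound dosing; Measured by: Fluo4 calcium-dye fluorescence, kinetic read; Read-out basis: B score from integrated Fluo4 fluorescence ratio.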
TRPC4 act: activators of mouse TRPC4 channel, primary screen, Fluo4 calcium, HEK293 TRPC4beta/mu-opioid cells; 310,000 tested, 0.49% active; Fluo4 calcium fluorescence; hits give high values; Short transient receptor potential channel 4 (Mus musculus), Q9QUQ5; B-score at 10 µM; AID 2237, 2010;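 active = B-score above 5 SD of library B-scores, and initial fluorescence ratio not above library mean plus 5 SD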;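 also: positive B-score marks a calcium rise read as TRPC4 activation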
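Technique: kinetic Fluo4 calcium fluorescence; Test system: TRPC4beta and mu-opioid receptor HEK293 stable cells; Measure: B-scored integrated calcium fluorescence ratio; Benchmarks: low control buffer alone, high control maximal DAMGO; Schedule: 45 min room-temperature Fluo4 loading, 110 s read.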
TRPC6 inhibitor: mouse TRPC6 channel inhibitors, primary screen, cell-based, HEK293, membrane potential dye | Short transient receptor potential channel 6 (Mus musculus), Q61143 | ACh-evoked depolarization; hits give low values | B-score at 10 µM | 310,000 tested, 1.1% active;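 active = B-score under library mean minus 3 SD, initial fluorescence not abnormally high, positive integrated signal ratio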;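 also: B-score derived from integrated fluorescence ratio over the kinetic read; more negative B-score means stronger inhibition of depolarization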
TRPC4 spec 2: second selectivity test of TRPC6 inhibitors: effect on mouse TRPC4; shares compounds with TRPC6 inhibitor; HEK293 TRPC4/MOR, membrane potential dye fluorescence; channel activated by saturating DAMGO dose; inhibition, % at 10 µM; 920 tested, 42% active;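 active = compounds whose fluorescence signal differed from control wells by over 3 SD, either direction, in both duplicate plates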
TRPC4 spec: mouse TRPC4 modulation by TRPC6 hits, confirmation, selectivity assay for TRPC6 inhibitor project, cell-based, HEK293 TRPC4/mu-opioid, membrane potential dye; shares compounds with TRPC6 inhibitor; membrane potential fluorescence; activity change, negative = inhibition, % at 10 µM; 920 tested, 61% active; AID 2777, 2010;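 active = rise or fall in signal beyond 3 SD of buffer-only wells in both replicate plates, either sign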;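 also: integrated kinetic ratio of fluorescence range over baseline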
HEK293 MPD ctr 2-1: nonspecific membrane potential effects, parental HEK293, confirmation, counter-screen for TRPC6 inhibitor project, cell-based, second counter screen | parental HEK293 membrane potential dye fluorescence; maximal acetylcholine challenge after compound addition | signal change vs control, % at 10 µM | AID 2779, 2010 | shares compounds with TRPC6 inhibitor | 920 tested, 31% active;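 active = membrane potential signal moving either way by over 3 SD of the maximum-effect control, in both duplicate plates, meaning non-specific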
HEK293 MPD ctr-1: membrane potential modulation in parental HEK293, confirmation, counter-screen for TRPC6 inhibitor project, cell-based | membrane potential signal change, % at 10 µM | 920 tested, 60% active | parental HEK293 membrane potential dye fluorescence | shares compounds with TRPC6 inhibitor;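 active = membrane potential signal shifting up or down by more than 3 SD of buffer-only wells, on both duplicate plates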
HEK293 MPD ctr-2: parental HEK293 membrane potential modulation, confirmation, counter-screen for TRPC6 modulator project, cell-based. membrane potential dye fluorescence. shares compounds with TRPC6 inhibitor. 2,400 tested, 51% active. AID 488924, 2010. membrane potential signal change, % at 10 µM;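 active = membrane potential signal moves up or down beyond 5 SD from buffer-only wells, on both duplicate plates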
HEK293 MPD ctr 2-2: second check of TRPC6 modulator effects in parental HEK293 cells; shares compounds with TRPC6 inhibitor; membrane potential dye fluorescence; after compound, maximal acetylcholine stimulation; inhibition, % at 10 µM; 2,400 tested, 14% active;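 active = membrane potential signal drops by more than 5 SD from the mean control signal, in both duplicate plates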;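 also: plate controls were acetylcholine ECmax control wells for no effect and buffer only wells for full effect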
TRPC4/MOR mod: TRPC4 modulation by TRPC6 hit compounds, confirmation, selectivity assay for TRPC6 modulator project, cell-based, HEK293 TRPC4/mu-opioid, membrane potential dye, mouse | percent change from control (negative = decrease, positive = increase), % at 10 µM | 2,400 tested, 69% active | membrane potential fluorescence | shares compounds with TRPC6 inhibitor;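 active = membrane potential signal moved up or down beyond 5 SD of buffer control wells, in both duplicate plates, actives on both sides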;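 also: plate controls were assay buffer wells for no effect and DAMGO maximal-effect wells for full effect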
TRPC4/MOR inh 2: mouse TRPC4 off-target activity of TRPC6 modulators, second screen; 2,400 tested, 55% active; shares compounds with TRPC6 inhibitor; inhibition, % at 10 µM; AID 488928; HEK293 TRPC4/mu-opioid, membrane potential dye fluorescence; stimulated with maximal-effect DAMGO;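 active = drop in membrane potential signal beyond 5 SD of the control wells in both duplicate plates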;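 also: TRPC4 counter screen for TRPC6 hits run under conditions tuned for TRPC6 not TRPC4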
TRPC6 block conf: mouse TRPC6 channel inhibitors, confirmation, HEK293 cells, membrane potential dye, duplicate. inhibition, % at 10 µM. 3,300 tested, 43% active. shares compounds with TRPC6 inhibitor. AID 488960, 2010. ACh-evoked depolarization;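 active = fluorescence ratio falls more than 5 SD below the full-stimulation control mean, in both duplicate runs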;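 also: integrated fluorescence ratio of peak minus minimum over baseline after agonist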
TRPC6 act conf: mouse TRPC6 channel activators, confirmation, HEK293 cells, membrane potential dye, duplicate. shares compounds with TRPC6 inhibitor. HEK293-TRPC6 membrane potential dye fluorescence, FDSS. activation, % at 10 µM. 2,800 tested, 11% active. AID 488961, 2010;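 active = ratio signal rise beyond 5 SD above unstimulated control wells' mean, seen in both duplicate runs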;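 also: plate controls were buffer EC0 wells for no effect and acetylcholine ECmax response for full effect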
Starred values were filed as active, the others as inactive; i = inactive; nt = not tested or not shown; + = active, no number. Only some compounds are listed: those with a hit (about 2.3% of all), similar ones and a draw of the others.

SMILES	TRPC4 PAM	TRPC6 activator	TRPC4 block	TRPC4 act	TRPC6 inhibitor	HEK293 MPD ctr-2	HEK293 MPD ctr 2-2	TRPC4/MOR mod	TRPC4/MOR inh 2	TRPC6 block conf	TRPC6 act conf	others
O=C1/C(=C\c2cc([N+](=O)[O-])ccc2O)SC(=S)N1Cc1ccc(Cl)cc1	21*	51*	i	137*	i	+	i	284%*	i	i	178%*
N=C1C(c2nc3ccccc3s2)=C(O)CN1Cc1ccccc1	i	i	i	i	i	nt	nt	nt	nt	nt	nt
COc1cc(/C=C2\SC(=S)N(NC(=O)c3ccccc3OC)C2=O)ccc1O	i	i	i	i	i	nt	nt	nt	nt	nt	nt
OCCCN=c1cc(-c2ccccc2)oc2ccc(Cl)cc12	i	i	i	i	-7.3*	nt	nt	nt	nt	77%*	i	TRPC4 spec 2=68%*;TRPC4 spec=-19%*;HEK293 MPD ctr 2-1=i;HEK293 MPD ctr-1=-386%*
CCCCN(CC)CCCNC(=O)c1cc2c(=O)n(CC)c3ccccc3c2s1	i	i	i	i	i	nt	nt	nt	nt	nt	nt
CC[C@H](C)[C@H](NC(=O)OCc1ccccc1)C(=O)Nc1ccc(NC(C)=O)cc1	i	i	i	i	i	nt	nt	nt	nt	nt	nt
O=C(COc1ccccc1)NCC(c1ccco1)N1CCN(c2ccccc2F)CC1 (stereo not given)	i	i	i	i	-5.9*	141%*	i	32%*	46%*	64%*	nt
Cc1cc(=O)n(CC(C)O)c(O)c1C#N (stereo not given)	i	i	i	i	i	nt	nt	nt	nt	nt	nt
CC(C)C[C@@H](COc1ccccc1)N1CCN(CCc2ccccc2)CCC1=O	i	i	nt	i	i	nt	nt	nt	nt	nt	nt
Cc1cc(C)c(NC(=O)CO/N=C2\CCCc3nonc32)c(C)c1	i	i	i	i	i	nt	nt	nt	nt	nt	nt
C/C(N)=C(/C#N)C(=O)CSc1nnc(NC(C)C)s1	i	i	i	i	i	nt	nt	nt	nt	nt	nt
CN(C)c1cc(NC(=O)CN2CCCC2)c2ccccc2n1	i	i	i	i	-7.2*	nt	nt	nt	nt	i	i	TRPC4 spec 2=66%*;TRPC4 spec=-19%*;HEK293 MPD ctr 2-1=i;HEK293 MPD ctr-1=-324%*
COc1cc(C(=O)Nc2ccc(NC(=O)c3cccc(Cl)c3)nc2)cc(OC)c1OC	i	i	i	i	-5.4*	i	i	i	i	i	i
CCOC(=O)c1cnc2ccc(C)cc2c1NCCO	i	i	i	i	-8.2*	nt	nt	nt	nt	i	i	TRPC4 spec 2=i;TRPC4 spec=-12%*;HEK293 MPD ctr 2-1=6.5%*;HEK293 MPD ctr-1=-279%*
O=C(NC1CCS(=O)(=O)C1)c1cnccn1 (stereo not given)	i	i	i	i	i	nt	nt	nt	nt	nt	nt
Cc1nonc1OCCN1CCN(c2ccccc2[N+](=O)[O-])CC1	i	i	i	i	i	nt	nt	nt	nt	nt	nt
O=[N+]([O-])c1cccc(-c2cc3cccc[n+]3cc2-c2cccc([N+](=O)[O-])c2)c1	i	i	i	i	-10*	-395%*	i	-74%*	70%*	56%*	i
CCCCCNc1nc(NCCCO)c(C#N)c2c1CN(C)CC2	i	i	i	i	-5.6*	-100%*	i	-27%*	i	i	i
CC1CCC(NC(=O)CCn2ccc3cc(S(=O)(=O)N4CCCC4)ccc32)CC1 (stereo not given)	i	i	i	i	i	nt	nt	nt	nt	nt	nt
C/C(=N\N(c1ccccc1)c1ccccc1)c1ccc(O)cc1	i	i	i	i	i	nt	nt	nt	nt	nt	nt
CCc1ccc(OS(=O)(=O)c2cn(C)c(=O)n(C)c2=O)cc1	i	i	i	i	i	nt	nt	nt	nt	nt	nt
CCOC(=O)c1c(NC(=O)CSc2nnc(C)c(=O)[nH]2)sc(C)c1-c1ccc(C)cc1	i	14*	i	i	i	136%*	i	36%*	i	i	86%*
COc1ccc2[nH]c3c(c2c1)CCNC3c1ccc([N+](=O)[O-])o1 (stereo not given)	i	i	i	i	i	nt	nt	nt	nt	nt	nt
CCOC(=O)C1CCN(C(=O)c2ccc3c(c2)C(=O)N(c2ccccc2C)C3=O)CC1	i	i	i	i	i	nt	nt	nt	nt	nt	nt
